# Assay outcomes from PubChem.
# TRPC4 potent: positive allosteric modulators of TRPC4, primary screen, cell-based, mouse TRPC4beta, HEK293 mu-opioid, Fluo-4 calcium. Short transient receptor potential channel 4 (Mus musculus), Q9QUQ5. DAMGO EC20, Fluo-4 Ca2+ flux; stronger effect = higher value. B-score at 10 µM. 0.42% of 310,000 active;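 active = B-score of calcium response area above 5 SD of library B-scores, with initial fluorescence ratio within 5 SD of library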;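 also: B-score of integrated fluorescence ratio over time as area under calcium response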
# TRPC6 inh: mouse TRPC6 channel inhibitors, primary screen, cell-based, HEK293, membrane potential dye; B-score at 10 µM; ACh-evoked depolarization; stronger effect = lower value; 1.1% of 310,000 active; AID 2553, 2010;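 active = B-score under library mean minus 3 SD, initial fluorescence not abnormally high, positive integrated signal ratio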;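 also: B-score derived from integrated fluorescence ratio over the kinetic read; more negative B-score means stronger inhibition of depolarization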
# TRPC4 act: activators of mouse TRPC4 channel, primary screen, Fluo4 calcium, HEK293 TRPC4beta/mu-opioid cells; Short transient receptor potential channel 4 (Mus musculus), Q9QUQ5; Fluo4 calcium fluorescence; stronger effect = higher value; B-score at 10 µM; 0.49% of 310,000 active;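 active = B-score above 5 SD of library B-scores, and initial fluorescence ratio not above library mean plus 5 SD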;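 also: positive B-score marks a calcium rise read as TRPC4 activation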
#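 System – HEK293 cells stably co-expressing mouse TRPC4beta and mu-opioid receptor · Signal – Fluo4 calcium-sensitive dye fluorescence, kinetic, 1 Hz baseline · Benchmarks – buffer (low) and maximal DAMGO (high) · Read-out – B score of integrated fluorescence ratio per well · Incubation – dye loading 45 min room temperature, 110 s kinetic read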
# TRPC4 inh: inhibitors of mouse TRPC4 channel, primary screen, Fluo4 calcium, HEK293 TRPC4beta/mu-opioid cells; Short transient receptor potential channel 4 (Mus musculus), Q9QUQ5; DAMGO-evoked Fluo4 calcium flux; stronger effect = lower value; B-score at 10 µM; 0.39% of 300,000 active; AID 2247, 2010;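 active = B-score over 3 SD under the library average, no early fluorescence shift, positive overall ratio signal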
#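 Signal: kinetic Fluo4 fluorescence imaging of calcium influx. Material: stable TRPC4beta/mu-opioid receptor HEK293 cells. Probe or stimulus: DAMGO in two steps, submaximal then maximal.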
# TRPC6 act: mouse TRPC6 channel activators, primary screen, cell-based, HEK293, membrane potential dye | Short transient receptor potential channel 6 (Mus musculus), Q61143 | HEK293-TRPC6 membrane potential dye fluorescence; stronger effect = higher value | B-score at 10 µM | 0.13% of 310,000 active;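 active = B-score of the integrated fluorescence ratio above library mean plus 3 SD, and starting fluorescence ratio within library mean plus 5 SD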;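 also: higher score means more depolarization so channel activation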
# The depositor's hits bear a star; i = inactive. The list is not random: actives were taken first. Their share in the collection is about 2.3%.
SMILES,TRPC4 potent,TRPC6 inh,TRPC4 act,TRPC4 inh,TRPC6 act
CC(NCc1cc(Br)ccc1OCC(N)=O)C12CC3CC(CC(C3)C1)C2 (stereo not given),i,i,i,i,i
CCOc1ccc(CCNC(=O)c2ccc3c(=O)[nH]c4c(C(=O)NC(C)C)sc(=S)n4c3c2)cc1,18*,i,i,i,i
CCOC(=O)c1cnc2c(Cl)cccc2c1NCCN1CCOCC1,i,i,i,i,i
COc1ccc(S(=O)(=O)N2CCN(C3CCCC(C)C3)CC2)cc1 (stereo not given),i,i,i,i,i
COc1ccc2c(c1)c1ncn(CCN3CCCC3)c(=O)c1n2C,15*,i,i,i,i
O=S(=O)(c1cc(Cl)c(Cl)cc1Cl)N1CCN2CCCC2C1 (stereo not given),i,i,67*,i,i
COc1ccc(Cl)cc1NC(=O)CNCC(c1ccccc1)N(C)C (stereo not given),i,i,49*,-7*,i
Fc1ccc(CN2CCC(Cc3ccccc3)CC2)cc1F,i,i,i,-6*,i
CC(C)c1ccc(/C=N/n2c(-c3ccccc3)n[nH]c2=S)cc1,i,i,i,i,i
CC(C)(C)c1ccc(-c2nnc3sc(-c4ccccn4)nn23)cc1,85*,i,i,i,i
CCCCN(C)CCNC(=O)c1cc2c(-c3cccc(OC)c3)nn(C)c2s1,25*,i,i,i,i
CC(=O)N1CCc2cc(Br)cc(S(=O)(=O)NCCCN(C)Cc3ccccc3)c21,i,i,119*,i,i
CNCCCCOc1ccccc1-c1ccccc1,i,i,52*,i,i
COCCCN(C(=O)Cc1coc2cc(C)c(C)cc12)c1c(N)n(Cc2ccccc2)c(=O)[nH]c1=O,i,i,i,i,i
O=C(c1ccc(F)cc1F)N1CCN(c2ccccn2)CC1,i,i,i,i,i
N#C/C(=C\c1c(N2CCN(c3ccccc3)CC2)nc2ccccn2c1=O)S(=O)(=O)c1ccccc1,i,i,i,i,i
CC(C)COc1ccc(C(=O)OCC(=O)N(C)CC(=O)Nc2ccc(F)cc2)cc1,i,i,i,i,i
CCOc1ccc(C(CC(=O)O)NS(=O)(=O)c2ccc(C)cc2)cc1OC (stereo not given),i,i,i,i,i
N#C[C@H]1C2OC2c2ccccc2N1C(=O)c1ccccc1 (stereo not given in full),i,i,i,i,i
Cc1cc(C(=O)N(C)CC(=O)Nc2cccc(F)c2)no1,i,i,i,i,i
COCCNC(=O)c1cccc(OC2CCN(Cc3cccc(SC)c3)CC2)c1,i,i,i,i,i
CCOc1cccc(CN2CCCC(CNC(=O)c3cccc(OC)c3OC)C2)c1 (stereo not given),i,i,i,i,i
c1ccc(-c2cc3c(N4CCCC4)ncnc3s2)cc1,i,i,i,i,i
CCN1CCCC(OC(=O)c2cc(-c3ccc(C)cc3)nc3ccccc23)C1 (stereo not given),14*,i,i,i,i
COc1ccc(N2CCN(C3CCCN(C(=O)CN4CCCC4=O)C3)CC2)cc1 (stereo not given),i,i,i,i,i
SMILES,TRPC4 potent,TRPC6 inh,TRPC4 act,TRPC4 inh,TRPC6 act
COc1cc(OC)cc(C(=O)N2CCN(c3ccc(N4CCOCC4)nn3)CC2)c1,i,i,i,i,i
C(=N\N(Cc1ccccc1)c1ccccc1)/c1cccnc1,i,i,i,-6*,i
COc1cc(/C=C2\S/C(=N/S(=O)(=O)c3ccc(C)cc3)NC2=O)c([N+](=O)[O-])cc1OC,i,i,i,i,i
C(C#CCCCCCCCCC[n+]1ccccc1)#CCCCCCCCCC[n+]1ccccc1,i,i,84*,i,i
CCCn1ncc(CN2CCC(n3nccc3NC(=O)CCc3ccccc3)CC2)c1C,i,i,100*,i,i
CC1CC(C)CN(CCCOc2ccccc2[N+](=O)[O-])C1 (stereo not given),i,i,48*,i,i
O=c1cc(-c2ccccc2)oc2ccc(O)cc12,i,i,i,i,i
Cc1ccc(NC(=O)c2cccs2)cc1,i,i,77*,-6*,i
O=C(CSc1nc2ccccc2c(=O)n1CC1CCCO1)Nc1ccc(F)cc1 (stereo not given),i,i,i,i,i
COCCN(C(=S)Nc1ccc(Cl)cc1OC)C1CCN(C(C)=O)CC1,i,i,i,i,i
C=CCc1ccccc1OCC(CN1CCCCC1)OC(C)=O (stereo not given),i,i,i,-6*,i
O=c1ccc(-c2ccc(S(=O)(=O)NCC3CCN(Cc4cccc(F)c4)CC3)s2)n[nH]1,10*,i,i,i,i
COC(=O)c1ccccc1NC(=O)CN1CCN(C23CC4CC(CC(C4)C2)C3)CC1,i,i,i,i,20*
O=C(NC1CCS(=O)(=O)C1)c1cnccn1 (stereo not given),i,i,i,i,i
O=C(Cn1nc(-c2ccccc2)ccc1=O)NCCN1CCN(Cc2ccccc2)CC1,19*,i,i,i,i
CCCCN(C)CCNC(=O)C(NC(=O)C1CCC(C)CC1)C(C)C (stereo not given),i,i,52*,i,i
N[C@@H](Cc1ccccc1)C(=O)N1CCC(C(=O)N[C@@H](Cc2c[nH]c3ccccc23)C(=O)O)CC1,i,i,i,-6*,i
Clc1ccc(OCCCc2nc(-c3ccncc3)no2)c(Cl)c1,i,i,i,-9*,i
O=Cc1cc(N=Nc2ccccc2Cl)ccc1O,i,i,i,-7*,i
COc1ccc(OC)c(Nc2cc(-c3ccccc3)nc(N)n2)c1,i,-5.4*,i,-7*,i
Cc1cc(-c2ccc(C)c(S(=O)(=O)N3CCN(C(=O)c4ccco4)CC3)c2)on1,45*,i,i,i,i
COc1ccc(C2C(C(=O)N3CCN(C)CC3)c3cc(OC)c(OC)cc3C(=O)N2C)cc1 (stereo not given),i,i,i,i,i
